From ChEMBL document CHEMBL1671838, “Discovery of MK-1220: A Macrocyclic Inhibitor of Hepatitis C Virus NS3/4A Protease with Improved Preclinical Plasma Exposure” (ACS Med Chem Lett, 2011)

Tests used:
[1] = Drug level in Sprague-Dawley rat liver at 5 mg/kg, po after 4 hrs; type: ADME, organism-based; set-up: dose 5 mg/kg, route oral; conditions: read-out: Drug uptake
How it was run: (§1)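 Rat PK screen: 5 mg/kg given orally in PEG400, n = 2; plasma AUC calculated from a 4 h experiment, and liver concentration measured at 4 h after dosing.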

[2] = Inhibition of HCV NS3/4A protease expressed Escherichia coli after 1 hr by time-resolved fluorescence assay; set-up: species or system Hepacivirus hominis
How it was run: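 Binding assay against genotype 1b HCV NS3/4A protease, read by time-resolved fluorescence; potency expressed as Ki.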

[3] = AUC in Sprague-Dawley rat plasma at 5 mg/kg, po after 4 hrs; type: ADME, organism-based; set-up: time < 4 hr, dose 5 mg/kg, route oral; how it was run: as §1
Hepatitis C virus [4] = experiment: Antiviral activity against HCV1b con1 infected in human HuH7 cells assessed as inhibition of viral replication after 24 hrs in presence of 10% fetal bovine serum; type: functional, organism-based, Hepacivirus hominis; conditions: Con1, Huh-7, 24 h
How it was run: (§2)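 Cell-based HCV replicon assay giving IC50. Genotype 1b replicon run with 10% fetal bovine serum or with 50% normal human serum. Genotype 2a replicon run with 10% FBS.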

Hepatitis C virus [5] = experiment: Antiviral activity against HCV1b con1 infected in human HuH7 cells assessed as inhibition of viral replication after 24 hrs in presence of 50% normal human serum; type: functional, organism-based, Hepacivirus hominis; conditions: Con1, Huh-7, 24 h; how it was run: as §2

concentration at 4 h [1] [µM]	AUC at 4 h [3] [µM·h]	IC50 (Hepatitis C virus [4]) [nM]	Compound	Ki [2] [nM]	IC50 (Hepatitis C virus [5]) [nM]
8	18.1	2	C=C[C@@H]1C[C@]1(NC(=O)[C@@H]1C[C@@H]2CN1C(=O)[C@H](C1CCCC1)NC(=O)OCCCCCc1cc3c(nccc3cc1OC)O2)C(=O)NS(=O)(=O)C1CC1	0.03	80
29.8	3.1	4.5	C=C[C@@H]1C[C@]1(NC(=O)[C@@H]1C[C@@H]2CN1C(=O)[C@H](C1CCCCC1)NC(=O)OCCCCCc1ccc3ccnc(c3c1)O2)C(=O)NS(=O)(=O)C1CC1	0.15	181
0.09	0.8	15	C=C[C@@H]1C[C@]1(NC(=O)[C@@H]1C[C@@H]2CN1C(=O)[C@H](C1CCOCC1)NC(=O)OCCCCCc1ccc3ccnc(c3c1)O2)C(=O)NS(=O)(=O)C1CC1	0.07	34
9.2	4.2	2	C=C[C@@H]1C[C@]1(NC(=O)[C@@H]1C[C@@H]2CN1C(=O)[C@H](C1CCCC1)NC(=O)OCCC/C=C/c1ccc3ccnc(c3c1)O2)C(=O)NS(=O)(=O)C1CC1	0.1	40
8.8	1.6	50	C=C[C@@H]1C[C@]1(NC(=O)[C@@H]1C[C@@H]2CN1C(=O)[C@H](C(C)(C)C)NC(=O)OCCCCCc1cc(OC(F)(F)F)c3ccnc(c3c1)O2)C(=O)NS(=O)(=O)C1CC1	0.75	4400
46.9	0.67	2.5	C=C[C@@H]1C[C@]1(NC(=O)[C@@H]1C[C@@H]2CN1C(=O)[C@H](C1CCCCC1)NC(=O)OCCC/C=C/c1ccc3ccnc(c3c1)O2)C(=O)NS(=O)(=O)C1CC1	0.063	78
–	–	7	C=C[C@@H]1C[C@]1(NC(=O)[C@@H]1C[C@@H]2CN1C(=O)[C@H](C1CCC1)NC(=O)OCCCCCc1ccc3ccnc(c3c1)O2)C(=O)NS(=O)(=O)C1CC1	0.18	130
33.2	17.7	2.7	C=C[C@@H]1C[C@]1(NC(=O)[C@@H]1C[C@@H]2CN1C(=O)[C@H](C(C)(C)C)NC(=O)OCCCCCc1cc(OC)c3ccnc(c3c1)O2)C(=O)NS(=O)(=O)C1CC1	0.04	35
–	–	–	C=C[C@@H]1C[C@]1(NC(=O)[C@@H]1C[C@@H]2CN1C(=O)[C@H](c1ccccc1)NC(=O)OCCCCCc1ccc3ccnc(c3c1)O2)C(=O)NS(=O)(=O)C1CC1	1	–
–	–	280	C=C[C@@H]1C[C@]1(NC(=O)[C@@H]1C[C@@H]2CN1C(=O)[C@H](C(C)(C)C)NC(=O)OCCCCCc1cc(S(C)(=O)=O)c3ccnc(c3c1)O2)C(=O)NS(=O)(=O)C1CC1	0.11	> 1000
0.4	0.07	20	C=C[C@@H]1C[C@]1(NC(=O)[C@@H]1C[C@@H]2CN1C(=O)[C@H](c1c[nH]c3ccccc13)NC(=O)OCCC/C=C/c1ccc3ccnc(c3c1)O2)C(=O)NS(=O)(=O)C1CC1	2	–
–	0.27	8.7	C=C[C@@H]1C[C@]1(NC(=O)[C@@H]1C[C@@H]2CN1C(=O)[C@H](C(C)(C)C)NC(=O)OCCCCCc1ccc3ccnc(c3c1)O2)C(=O)NS(=O)(=O)C1CC1	0.18	46
10	0.43	3	C=C[C@@H]1C[C@]1(NC(=O)[C@@H]1C[C@@H]2CN1C(=O)[C@H](Cc1ccccc1)NC(=O)OCCC/C=C/c1ccc3ccnc(c3c1)O2)C(=O)NS(=O)(=O)C1CC1	0.65	–
–	–	21	C=C[C@@H]1C[C@]1(NC(=O)[C@@H]1C[C@@H]2CN1C(=O)[C@H](C(C)(C)C)NC(=O)OCCCCCc1cc(C(F)(F)F)c3ccnc(c3c1)O2)C(=O)NS(=O)(=O)C1CC1	0.25	410
